# Bioassay records deposited in PubChem BioAssay by The Scripps Research Institute Molecular Screening Center.
# ASAP1 inh: ASAP1 ArfGAP inhibition; ASAP1-stimulated ARF1 GTP hydrolysis, GDP FP detection; inhibition, % at 16.5 µM; actives 0.19% (n = 360,000); AID 624377; in the data active means inhibition above about 25%
# PAFAH1B2 FP inh: blocks human PAF acetylhydrolase 1b catalytic subunit 2; actives 1.2% (n = 340,000); inhibition, % at 3.39 µM; AID 492953; recombinant PAFAH1B2, FP-rhodamine activity probe, fluorescence polarization;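 active means inhibition above the mean of all tested compounds plus 3 SD, cut at about 24% in these data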
# Target sequence (P68402 whole entry, looked up): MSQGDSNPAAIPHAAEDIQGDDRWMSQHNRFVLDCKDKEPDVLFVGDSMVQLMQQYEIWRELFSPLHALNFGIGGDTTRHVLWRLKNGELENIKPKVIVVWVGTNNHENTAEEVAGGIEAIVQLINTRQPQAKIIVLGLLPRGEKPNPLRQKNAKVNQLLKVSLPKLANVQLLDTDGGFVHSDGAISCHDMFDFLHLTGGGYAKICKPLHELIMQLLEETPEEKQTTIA
# PAFAH1B3 FP inh: inhibitors of human PAFAH1B3. recombinant PAFAH1B3, FP-rhodamine probe, fluorescence polarization. Q15102. actives 0.28% (n = 340,000). inhibition, % at 3.39 µM;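 active means inhibition above the screen-wide average of all tested compounds plus 3 SD, cut at about 25% in these data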
# Target sequence (Q15102 whole entry, looked up): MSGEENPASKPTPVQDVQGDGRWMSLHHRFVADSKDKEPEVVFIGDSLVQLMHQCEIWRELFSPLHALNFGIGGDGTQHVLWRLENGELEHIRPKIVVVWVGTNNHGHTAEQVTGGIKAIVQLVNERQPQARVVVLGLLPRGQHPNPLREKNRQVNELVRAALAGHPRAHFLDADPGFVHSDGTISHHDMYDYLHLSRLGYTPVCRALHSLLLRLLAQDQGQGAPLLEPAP
# pPAFAH FP inh: inhibitors of human plasma PAF acetylhydrolase (pPAFAH) | Q13093 | recombinant pPAFAH, FP-rhodamine probe fluorescence polarization | inhibition, % at 3.39 µM | actives 1.5% (n = 330,000) | AID 463082;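 active means inhibition above the mean inhibition across the screen plus 3 SD, cut at about 25% in these data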;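 further: inhibitors block binding of the rhodamine activity-based probe so polarization drops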
# ARFGAP1 inh: inhibitors of rat ARFGAP1; Arfgap1-stimulated ARF1 GTP hydrolysis, GDP FP detection; actives 0.26% (n = 360,000); inhibition, % at 16.5 µM;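 active means inhibition above a per-plate limit, mean inhibition of low control wells plus 3 SD, cut at about 25% in these data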
# Target sequence (Q62848 1-136 limits assumed): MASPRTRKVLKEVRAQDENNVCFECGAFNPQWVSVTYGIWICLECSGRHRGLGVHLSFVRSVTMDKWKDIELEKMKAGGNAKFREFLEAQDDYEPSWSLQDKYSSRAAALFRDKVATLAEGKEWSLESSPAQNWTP
#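 Material: rat Arfgap1 GAP domain (His6, aa 1-136), purified enzyme. Also added: human ARF1(Δ1-17)-GTP substrate. Compound dosing: 16.5 µM single point, 1.26% DMSO. Timing: enzyme reaction 120 min at 25 °C after 20 min preincubation. Signal: GDP detection by fluorescence polarization. Read-out basis: percent inhibition of GAP-stimulated GDP formation, scaled between DMSO and no-Arfgap1 medians.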
# PAFAH2 FP inh: PAFAH2 (human) inhibition; actives 0.99% (n = 340,000); recombinant PAFAH2, FP-rhodamine activity probe, fluorescence polarization; Q99487; inhibition, % at 3.39 µM; AID 492956;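 active means inhibition above the mean over all tested compounds plus 3 SD, cut at about 30% in these data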;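 further: inhibitors block probe labeling of enzyme so polarization drops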
# PAFAH2 FP conf: confirmation of human PAFAH2 inhibitors. AID 493030. actives 65% (n = 2,300). inhibition, % at 3.39 µM. recombinant PAFAH2, FP-rhodamine activity probe, fluorescence polarization. shares compounds with PAFAH2 FP inh;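 active means mean inhibition over three repeats above a set limit taken from the earlier primary screen, cut at about 30% in these data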;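 further: inhibitor blocks binding of rhodamine activity probe so polarization falls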
# A number is an active result; 0 = inactive; - = no result given. The list is not random: actives were taken first. Their share in the collection is about 2.7%.
SMILES,ASAP1 inh,PAFAH1B2 FP inh,PAFAH1B3 FP inh,pPAFAH FP inh,ARFGAP1 inh,PAFAH2 FP inh,PAFAH2 FP conf
Nc1ccc(C(=O)OCC(=O)NC2CC2)cc1[N+](=O)[O-],0,0,0,0,0,59,48
O=C(COC(=O)/C=C/c1ccc(F)cc1)NC1CCCC1,0,0,0,-,0,79,86
Cc1ccc(S(=O)(=O)N2CCN(C(=O)Cn3nc(C)c([N+](=O)[O-])c3C)CC2)cc1,0,0,0,0,0,0,-
Cc1cc(C)c(CN2CCN(C(=O)Cn3cc(C)c(=O)[nH]c3=O)CC2)c(C)c1,0,-,-,-,0,-,-
CC(=O)Nc1cc(C)c(S(C)(=O)=O)c(C)c1,0,0,0,0,0,0,-
COc1ccccc1Nc1nc(-c2sc(NC(=O)C(C)(C)C)nc2C)cs1,0,0,0,0,0,0,-
CS(=O)(=O)N(CC(=O)N1CCCCC1)c1cccc(F)c1,0,0,0,0,0,0,-
N#Cc1ccccc1NC(=O)COC(=O)c1ccc2c(c1)OCCO2,0,0,0,0,0,73,69
COc1cccc(-c2nc3ccc(O)cc3c(=O)o2)c1,0,0,0,0,0,72,52
O=C(COC(=O)c1cccs1)NC1CCCC1,0,0,0,0,0,80.8,74.3
O=C(COC(=O)/C=C/c1ccc(F)cc1)NC1CCCCCC1,0,0,0,0,0,89,81
COCCCNc1nccn2ccnc12,0,-,-,-,0,-,-
CCN(CC)C(=O)c1ncn2c1C(=O)NC[C@@H]2C,0,-,-,-,0,-,-
CCOC(=O)c1ccc(N2C(=O)C3CCOc4ccccc4C32)cc1 (stereo not drawn),0,0,0,0,0,80,63
Cc1ccc(S(=O)(=O)N(C)c2ccc(OC(=O)c3cccs3)cc2)cc1C,0,0,0,0,0,33.5,0
Fc1ccc2nc(-c3ccc(CN4CCC(c5nc6ccccc6[nH]5)CC4)cc3)c(-c3ccccc3)nc2c1,0,-,-,-,0,-,-
Cc1cc(C(=O)OCC(=O)Nc2cc(S(=O)(=O)N3CCOCC3)ccc2Cl)c(C)o1,0,0,0,0,0,35.3,30.7
COC(=O)C1=C(C)N(Cc2ccc(Br)cc2)C(=S)NC1c1cccc(F)c1 (stereo not drawn),0,-,-,-,0,-,-
Cc1ccc(S(=O)(=O)NC(CC(=O)O)c2ccco2)cc1 (stereo not drawn),0,0,0,0,0,0,-
O=S(=O)(NCc1ccc2c(c1)OCO2)c1ccc(F)c(F)c1,0,0,0,0,0,0,-
O=C(COC(=O)/C=C/c1ccccc1)NC1CCCC1,0,0,0,0,0,84,74
O=C(NCCN1CCOCC1)c1cccc(S(=O)(=O)NCc2ccccc2)c1,0,0,0,0,0,0,-
Cc1cccc(-n2ccc(=O)c(C(=O)Nc3ccc(S(=O)(=O)Nc4nccs4)cc3)n2)c1,0,0,0,0,0,0,-
COC(=O)c1cc2c(c3c4ccccc4n(S(=O)(=O)c4ccccc4)c13)C(=O)N(Cc1ccco1)C2,0,-,-,-,0,-,-
CCNC(=O)N(C)[C@H]1C[C@@H](c2ccccc2)N(C(C)=O)C[C@H]1CO,0,-,-,-,0,-,-
SMILES,ASAP1 inh,PAFAH1B2 FP inh,PAFAH1B3 FP inh,pPAFAH FP inh,ARFGAP1 inh,PAFAH2 FP inh,PAFAH2 FP conf
COc1ccc(CCNC(=O)COC(=O)/C=C/c2ccc(OC)cc2OC)cc1,0,0,0,0,0,72,58
O=c1oc(-c2cccc(S(=O)(=O)N3CCOCC3)c2)nc2ccccc12,0,0,0,0,0,61,55
O=C(CCS(=O)(=O)c1ccccc1)N1CCN(c2ccc(F)cc2)CC1,0,0,0,0,0,0,-
CCc1ccc(S(=O)(=O)Nc2ccc(O)c3c(=O)cc(-c4ccccc4Cl)oc23)cc1,0,0,0,0,0,0,-
CN(C(=O)COC(=O)c1cc(-c2ccc(Cl)s2)nc2ccccc12)C1CCS(=O)(=O)C1 (stereo not drawn),0,0,0,0,0,0,-
COc1ccc(NC(=O)c2ccc(-c3ccc([N+](=O)[O-])cc3)o2)cc1OC,0,0,0,0,0,0,-
Cc1cc2oc3ccc(NCCCN4CCOCC4)cc3c(=O)c2cc1C,0,0,0,0,0,0,-
O=C(Cn1c(=O)sc2ccccc21)Nc1ccc(O)cc1,0,0,0,0,0,31,0
CCCC(=O)OC[C@H]1CN(C2CCCC2)S(=O)(=O)c2c(Oc3ccc(F)cc3)cccc2O1,0,-,-,-,0,-,-
COc1ccccc1N=c1oc2cc(O)ccc2cc1C(N)=O,0,0,0,0,0,0,-
O=C(NNC(=O)C12CC3CC(CC(C3)C1)C2)c1ccccn1,0,0,0,0,0,37,0
O=C(OCCN=C1NS(=O)(=O)c2ccccc21)c1cccs1,0,0,0,0,0,38,0
Cc1cc(C)cc(SCc2noc(C(=O)NCC3CCCO3)c2C(=O)O)c1 (stereo not drawn),0,0,0,0,0,36,0
COc1ccc(CCNC(=O)COC(=O)/C=C/c2cc(OC)ccc2OC)cc1,0,0,0,0,0,32,0
COc1cscc1C(N)=O,0,-,-,0,0,-,-
NC(N)=NS(=O)(=O)c1ccc(NC(=S)NC(=O)Cc2ccc(Cl)cc2)cc1,0,0,0,0,0,0,-
COc1ccc(/C=C/C(=O)OCC(=O)Nc2cccc(C(C)=O)c2)cc1,0,0,0,0,0,90,81
O=C(Nc1ccc(-c2nc3ccccc3[nH]2)cc1)c1ccco1,-,0,0,0,-,0,-
O=C(CN1C(=O)NC2(CCCCC2)C1=O)Nc1ccc(Cl)cc1,0,0,0,0,0,0,-
Cc1cc(C)cc(OCC(=O)OCC(=O)Nc2ccc(Cl)cn2)c1,0,0,0,0,0,0,-
O=C(COC(=O)c1ccc(OC(F)F)cc1)NCc1cccs1,0,0,0,0,0,55.7,0
CC(=O)c1c(C)[nH]c(C(=O)OCC(=O)Nc2cccc(S(=O)(=O)N3CCCC3)c2)c1C,0,0,0,0,0,37,0
COc1ccc(C(=O)Nc2cccc(/C=C(\CCC(=O)O)c3nc4ccccc4s3)c2)cc1,0,0,0,0,0,0,-
